KCNK9 block – inhibitors of human KCNK9 two-pore domain potassium channel | B-score at 10 µM | 1.2% of 310,000 active | HEK293 KCNK9, FluxOR thallium flux fluorescence; hits give low values;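 active = ratio B-score over 3 SD below the library mean, with starting fluorescence within 5 SD of its mean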;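 note: negative B-score means less thallium flux so channel inhibition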
hERG rescue – hERG (human) protection from proarrhythmic block. Q12809. CHO-hERG, FluxOR thallium flux, dofetilide IC70 present. activation (rescue from dofetilide block), less the hit threshold, % at 10 µM. 0.51% of 310,000 active;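 active = activation above the mean of controls blocked by dofetilide plus 5 SD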;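 note: thallium influx through hERG after potassium depolarization seen as dye fluorescence rise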
KCNK3 inh – human KCNK3 channel inhibition, primary screen; O14649; CHO-KCNK3 thallium flux, FluxOR fluorescence; hits give low values; 0.84% of 340,000 active; B-score at 10 µM;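 active = B-score under library mean minus 4 SD, starting fluorescence ratio at most library mean plus 5 SD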;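 note: more negative B-score means stronger inhibition of thallium flux through KCNK3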
Kir21 block – Kir2.1 (mouse) channel inhibition. P35561. HEK293-Kir2.1, FluxOR thallium flux fluorescence; hits give low values. B-score at 10 µM. 0.85% of 310,000 active;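 active = fluorescence ratio B-score at or below minus 3 SD of library scores, with starting-brightness B-score within 2 SD, cut at about -4.2 in these data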;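 note: channel flux triggered by added potassium and thallium sulfate stimulus; B-score of peak minus minimum fluorescence over baseline after thallium stimulus; more negative B-score means stronger Kir2.1 block with less thallium influx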
KCNQ1 act – human KCNQ1 channel potentiation or activation; CHO-K1 KCNQ1, thallium flux FluxOR fluorescence; hits give high values; P51787; B-score at 10 µM; 0.35% of 310,000 active;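 active = fluorescence ratio B-score, a plate-corrected score, at least three library SD, with initial intensity B-score within 5 SD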
Target sequence (P51787 whole entry, looked up): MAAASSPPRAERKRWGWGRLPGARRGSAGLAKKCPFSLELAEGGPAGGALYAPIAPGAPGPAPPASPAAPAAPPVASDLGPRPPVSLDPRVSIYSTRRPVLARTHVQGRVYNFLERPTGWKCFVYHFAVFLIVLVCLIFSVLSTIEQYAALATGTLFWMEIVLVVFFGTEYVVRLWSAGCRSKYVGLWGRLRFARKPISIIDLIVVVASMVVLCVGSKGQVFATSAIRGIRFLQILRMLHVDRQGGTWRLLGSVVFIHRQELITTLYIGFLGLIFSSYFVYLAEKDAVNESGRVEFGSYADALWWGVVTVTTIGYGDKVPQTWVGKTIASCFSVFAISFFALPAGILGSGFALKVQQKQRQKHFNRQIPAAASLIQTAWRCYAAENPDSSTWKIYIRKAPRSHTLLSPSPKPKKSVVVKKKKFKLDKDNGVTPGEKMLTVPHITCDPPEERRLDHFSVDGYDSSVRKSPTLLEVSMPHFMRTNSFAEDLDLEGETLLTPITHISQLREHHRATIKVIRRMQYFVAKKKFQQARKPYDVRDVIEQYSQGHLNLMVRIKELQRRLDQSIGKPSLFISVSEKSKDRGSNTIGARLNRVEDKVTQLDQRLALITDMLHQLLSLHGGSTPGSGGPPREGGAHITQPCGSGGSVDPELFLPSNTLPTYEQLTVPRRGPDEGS
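Assay system: CHO-K1 cells stably expressing KCNQ1. Medium: assay buffer for compound exposure, DMSO matched across wells. Timing: 37 °C overnight plating, 90-min dark dye load, 20-min compound pretreatment. Signal: kinetic FluxOR fluorescence, 10 s baseline plus 110 s post-stimulus.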
KCNQ1 block – inhibitors of human KCNQ1 potassium channel | P51787 | CHO-K1 KCNQ1, FluxOR thallium flux fluorescence; hits give high values | B-score at 10 µM | 1.3% of 310,000 active;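 active = compounds whose thallium flux B-score, printed positive for inhibition, exceeds three library SD while starting fluorescence stays within three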;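 note: channel opened by potassium depolarization with thallium stimulus after 20 min compound exposure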
KCNK9 block conf – confirmation of human KCNK9 potassium channel inhibitors; 43% of 4,900 active; AID 492992; shares compounds with KCNK9 block; inhibition, % at 10 µM; HEK293 KCNK9 cells, FluxOR thallium flux fluorescence;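 active = thallium signal inhibited by more than 5 SD of the compound-free buffer control wells, on both duplicate plates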;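 note: 0% = assay buffer control wells without compound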
Kir2-1 spec – selectivity of KCNK9 modulators against mouse Kir2.1; 4% of 4,900 active; AID 492993; inhibition, % at 10 µM; Kir2.1 cells, FluxOR thallium flux fluorescence; shares compounds with KCNK9 block;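 active = thallium signal drop more than 5 SD beyond the mean of the no-compound control wells, seen in both duplicate plates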;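 note: signal is fluorescence rise after thallium addition divided by baseline fluorescence; plate controls were assay buffer only for no effect and full block by chlorpromazine control for full effect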
HEK293 Tl ctr – second check of KCNK9 modulator effects in non-induced HEK293 cells | shares compounds with KCNK9 block | FluxOR thallium flux | inhibition, % at 10 µM | 40% of 4,900 active | AID 492997;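 active = thallium signal drop beyond 5 SD of the untreated control mean, on both duplicate plates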;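 note: plate controls were buffer only IC0 wells for no effect and SID17386958 at its maximal inhibitory level for full effect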
Active calls of the source: *; i = inactive; x = no result shown. Only some compounds are listed: those with a hit (about 3.7% of all), similar ones and a draw of the others.

SMILES | KCNK9 block | hERG rescue | KCNK3 inh | Kir21 block | KCNQ1 act | KCNQ1 block | KCNK9 block conf | Kir2-1 spec | HEK293 Tl ctr
CCOc1cc(N2CCOCC2)c(OCC)cc1NC(=O)c1cc(S(=O)(=O)N2CCOCC2)ccc1F | x | x | i | x | x | x | x | x | x
Cc1cc(C)cc(NC(=O)N2CCNC(=O)C2CC(=O)Nc2cc(Cl)ccc2Cl)c1 (stereo not drawn) | i | -5 | i | 0.71 | i | i | x | x | x
CCc1nccn1S(=O)(=O)c1ccccc1[N+](=O)[O-] | i | -9 | i | 0.02 | i | i | x | x | x
COc1ccccc1C1CCN(C(=O)c2cnn(-c3ccccc3)c2C)CC1 | i | -12 | i | 0.19 | i | i | i | i | i
COc1cc(-c2cc(N)n(S(=O)(=O)c3ccc(F)cc3)n2)cc(OC)c1OC | i | -17 | i | -0.13 | i | i | x | x | x
COc1ccc(Cl)cc1Nc1nc(-c2sc(NC(=O)c3ccco3)nc2C)cs1 | -11* | -36 | i | -0.61 | i | i | i | i | i
Cc1ccc(NC(=O)CSc2ccccc2NC(=O)c2ccccc2)cc1Cl | i | -5 | i | -0.33 | i | i | x | x | x
COc1ccc2c(c1)CCC/C2=N/OC(=O)c1ccccc1OC | -12* | -10 | i | 0.37 | i | i | 62%* | i | i
COc1ccc(CN(C)C(=O)c2cccc(S(=O)(=O)N3CCCc4ccccc43)c2)c(OC)c1OC | x | x | i | x | x | x | x | x | x
Cc1ccc(Cl)cc1N1CCN(C(c2cccnc2)c2nnnn2C2CCCCC2)CC1 (stereo not drawn) | -13* | -7 | -11* | 0.02 | i | i | 37%* | i | 44%*
COc1ccc(NC(=O)CN2CCN(c3ccc(C)cc3C)CC2)cc1 | i | -1 | i | -0.38 | i | i | i | i | i
CCCCCn1c(=O)c(C(=O)c2ccccc2)nc2ccccc21 | -15* | -12 | i | -1.1 | i | i | 46%* | i | 30%*
Cc1cccc2sc(N(CCN(C)C)C(=O)c3cc(Cl)sc3Cl)nc12 | i | -10 | i | 0.04 | i | i | i | i | i
CSc1ncc(C(C)=O)c(C)n1 | i | -8 | i | -1.1 | i | i | x | x | x
CCCC[C@@H]1CCCO[C@@](C(=O)NCc2ccc(C)o2)(C(F)(F)F)C1 | i | -9 | i | 0.12 | i | i | i | i | i
COc1ccccc1C(=O)NCCSCc1c(F)cccc1Cl | i | -11 | i | -1.3 | i | i | x | x | x
COc1ccc(CCNC(=O)c2ccc(Cl)c(S(=O)(=O)N(C)c3ccccc3)c2)cc1 | i | -8 | i | -0.18 | i | i | i | i | i
CCc1nc(SCC(=O)Nc2cc(C)on2)c2c(=O)n(C)c(=O)n(C)c2n1 | i | -9 | i | 0.31 | i | i | x | x | x
COc1ccccc1N1CCN(/N=C/C=C\c2ccccc2[N+](=O)[O-])CC1 | i | -16 | i | 2.6 | i | i | i | i | i
COc1ccccc1-c1nc(C#N)c(N2CCN(c3ccccc3)CC2)o1 | -12* | -8 | i | 1.9 | i | i | 44%* | i | i
Cc1c(C(=O)CN2CCN(c3ccccc3)CC2)c2ccccc2n1C | i | -6 | i | 0.56 | i | i | i | i | i
C=CCc1ccccc1OCC(O)CN1CCN(CCN2C(=O)c3cccc4cccc(c34)C2=O)CC1 (stereo not drawn) | i | -31 | i | -2.2 | i | i | i | i | i
NNC(=O)c1cc(NS(=O)(=O)c2cccs2)cc(NS(=O)(=O)c2cccs2)c1 | x | x | i | x | x | x | x | x | x
CC(=O)c1cccc(NC(=O)C(OC(=O)/C=C/c2ccc3c(c2)OCO3)c2ccccc2)c1 (stereo not drawn) | -9.3* | -15 | i | 0.03 | i | i | 24%* | i | i
CCC1=NN2C(=N)/C(=C/c3ccc(OS(=O)(=O)c4ccccc4)cc3)C(=O)N=C2S1 | i | -5 | i | -0.99 | i | i | i | i | i
SMILES | KCNK9 block | hERG rescue | KCNK3 inh | Kir21 block | KCNQ1 act | KCNQ1 block | KCNK9 block conf | Kir2-1 spec | HEK293 Tl ctr
CCOC(=O)N1CCC(NC(=O)C2=CCN(S(=O)(=O)c3ccc(OC)cc3)CC2)CC1 | i | -7 | i | -0.03 | i | i | x | x | x
COc1cccc(COCCN2CCN(S(=O)(=O)c3ccc(C)cc3)CCC2=O)c1 | i | -6 | i | -2.1 | i | i | i | i | i
C/C(=C\c1ccccc1)CN1CCN(c2ccccc2)CC1 | i | -13 | i | 0.17 | i | i | i | i | i
O=C(CN1CCc2cc3c(cc2C1)OCCCO3)Nc1cccc(Br)c1 | i | -11 | i | 2.2 | i | i | i | i | i
Cn1c(=O)c2c(SCc3ccccn3)nc(CC(C)(C)C)nc2n(C)c1=O | i | -19 | i | 0.46 | i | i | i | i | i
N#Cc1ccccc1-c1ccccc1C(=O)N1CCCCC1 | -19* | -2 | i | 0.5 | i | i | i | i | i
C#CCN(C(=O)c1cc(COc2cccc(C(F)(F)F)c2)on1)C1CCCCC1 | i | -11 | i | -0.31 | i | i | x | x | x
O=C(/C=C1\NC2(CCCC2)Cc2ccccc21)C(=O)N/N=C/c1ccc(O)c(O)c1 | -10* | -17 | i | -1.4 | i | i | 48%* | i | 30%*
Cc1cc(OCc2ccc(F)cc2)nc(-c2ccccc2O)n1 | -10* | -4 | i | -0.28 | i | i | 66%* | i | 37%*
CCC(c1nnnn1C(C)(C)C)N1CCN(c2cc(Cl)ccc2C)CC1 (stereo not drawn) | -9.9* | -5 | -8.9* | 2.4 | i | i | 49%* | i | 47%*
O=C(NCCCCc1ccccc1)c1cccc(NC(=O)C2CCCC2)c1 | x | x | i | x | x | x | x | x | x
CC(C)(C)N(Cc1ccccc1)C(=O)COC(=O)C1=NN(c2ccccc2)C(=O)CC1 | x | x | i | x | x | x | x | x | x
Fc1ccc(-[n+]2nc(Nc3ccccc3)sc2-c2c3ccccc3cc3ccccc23)cc1 | -12* | -21 | i | -1.2 | i | 11* | 34%* | i | i

Screening data from PubChem.
